# Measured values published in article PMC3319156 (Journal of Medicinal Chemistry, 2011).
# Biological target: Tyr705 of Stat3 (Homo sapiens, UniProt P40763)
# Assay: Inhibition of constitutive Stat3 Tyr705 phosphorylation in MDA-MB-468 cells
# Type: cell-based
# Conditions: for concentration at which pStat3 was completely inhibited / concentration with noticeable inhibition of pStat3: MDA-MB-468, 2 h treatment, western blot; for effect on pStat3 band at 25 µM: MDA-MB-468, 25 µM
# Summary of the method: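 MDA-MB-468 cells (4 × 10^5/well) were grown overnight in DMEM with 10% FCS. Prodrug was given from a 10 mM DMSO stock prepared fresh, for 2 h, or over a time course. After ice-cold PBS washes, cells were lysed (Hepes pH 7.4, Triton X-100, NaF, vanadate, protease inhibitors). 12 µg protein went on 8% SDS-PAGE/PVDF with 5% BSA block. Blots were probed for pStat3 Y705 by ECL, stripped at 50°C, and reprobed for total Stat3.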
# Sequence of Tyr705 of Stat3 (P40763 whole entry): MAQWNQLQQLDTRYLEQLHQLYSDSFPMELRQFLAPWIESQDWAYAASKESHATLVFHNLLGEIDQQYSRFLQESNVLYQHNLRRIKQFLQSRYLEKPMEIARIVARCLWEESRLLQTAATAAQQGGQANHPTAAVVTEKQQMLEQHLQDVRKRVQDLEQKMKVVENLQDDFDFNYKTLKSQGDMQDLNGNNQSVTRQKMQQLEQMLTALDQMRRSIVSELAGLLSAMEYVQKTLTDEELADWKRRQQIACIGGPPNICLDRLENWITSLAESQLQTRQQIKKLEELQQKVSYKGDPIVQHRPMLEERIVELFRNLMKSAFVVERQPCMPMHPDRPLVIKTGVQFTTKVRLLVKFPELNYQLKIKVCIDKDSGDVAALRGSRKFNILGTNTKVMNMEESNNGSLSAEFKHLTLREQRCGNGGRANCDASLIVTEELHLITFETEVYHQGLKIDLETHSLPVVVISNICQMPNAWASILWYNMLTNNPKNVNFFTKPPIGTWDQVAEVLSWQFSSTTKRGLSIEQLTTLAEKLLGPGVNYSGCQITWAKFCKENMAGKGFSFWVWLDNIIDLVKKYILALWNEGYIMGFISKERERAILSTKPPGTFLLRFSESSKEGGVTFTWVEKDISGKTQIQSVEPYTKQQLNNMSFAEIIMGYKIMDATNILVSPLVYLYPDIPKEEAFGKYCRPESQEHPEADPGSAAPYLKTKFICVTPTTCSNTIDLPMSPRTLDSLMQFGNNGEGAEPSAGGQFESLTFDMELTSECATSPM
concentration at which pStat3 was completely inhibited,concentration with noticeable inhibition of pStat3,effect on pStat3 band at 25 µM,SMILES,other results
–,–,–,C/C(=C\C(=O)N[C@H]1CCc2cccc3c2N(C1=O)[C@H](C(=O)N[C@@H](CCC(N)=O)C(=O)NCc1ccccc1)C3)c1ccc(C(F)(F)P(=O)(OCOC(=O)C(C)(C)C)OCOC(=O)C(C)(C)C)cc1 [compound 32],"effect on level of pStat3 (MDA-MB-468, 2 h, increasing concentrations): reduced the level of pStat3 in a dose-dependent manner"
0.5 µM,0.1 µM,–,C[C@H](CCC(N)=O)NC(=O)[C@@H]1Cc2cccc3c2N1C(=O)[C@@H](NC(=O)/C=C/c1ccc(C(F)(F)P(=O)(OCOC(=O)C(C)(C)C)OCOC(=O)C(C)(C)C)cc1)CC3 [compound 33],–
–,≥ 25 µM,only partially reduced,CCCC[C@H](NC(=O)/C=C(\C)c1ccc(C(F)(F)P(=O)(OCOC(=O)C(C)(C)C)OCOC(=O)C(C)(C)C)cc1)C(=O)N1C[C@@H]2C[C@@H]2[C@@H]1C(=O)N[C@@H](CCC(N)=O)C(C)OCc1ccccc1 (stereo partly shown) [compound 36],fold less potent at inhibiting Stat3 phosphorylation (relative to 35): 20–25 fold
–,–,only partially reduced,CCCC[C@H](NC(=O)/C=C(\C)c1ccc(C(F)(F)P(=O)(OCOC(=O)C(C)(C)C)OCOC(=O)C(C)(C)C)cc1)C(=O)N1C[C@@H]2C[C@@H]2[C@@H]1C(=O)N[C@H](C)CCC(N)=O [compound 38],–
5 µM,–,–,CCCC[C@H](NC(=O)/C=C(\C)c1ccc(C(F)(F)P(=O)(OCOC(=O)C(C)(C)C)OCOC(=O)C(C)(C)C)cc1)C(=O)N1CC2CC2C1C(=O)NCCNC(N)=O (stereo partly shown) [compound 39],"inhibition of the phosphorylation of Stat3 up to 1 µM (MDA-MB-468, up to 1 µM, 2 h): little inhibition"

SMILES,concentration at which pStat3 was completely inhibited,concentration with noticeable inhibition of pStat3,effect on pStat3 band at 25 µM,other results
CCOP(=O)(OCC)C(F)(F)c1ccc(/C(C)=C/C(=O)N[C@H]2CCc3cccc4c3N(C2=O)[C@H](C(=O)N[C@H](C)CCC(N)=O)C4)cc1 [compound 40],–,–,no effect on Stat3 phosphorylation,–
